Screens from PubChem BioAssay.
STAT3 blocker – IL-6 driven STAT3 reporter inhibitors, primary screen, U3A cells, luciferase, luminescence, MLSCN library; IL-6 STAT3-luciferase reporter; host cell line lacks STAT1; inhibition, % at 5.5 µM; 190,000 compounds, 0.89% hits;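 active = inhibition above the mean inhibition across all screened compounds plus 3 SD, cut at about 44% in these data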;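 also: 0% = DMSO only wells and 100% = 100 µM nifuroxazide control wells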
STAT1 act – STAT1 signaling activators, primary screen, cell-based, HTS, luciferase reporter; NIH 3T3 STAT1-luciferase reporter, IFN-gamma, luminescence; 100% = IFN-gamma alone, no compound; activation (% of control), % at 5.5 µM; 200,000 compounds, 2.6% hits; AID 932, 2007;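 active = activation above the screen-wide mean activation plus 3 SD, cut at about 130% in these data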;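 also: raw ratio to IFN-gamma control signal so 100% means no change and 0% no light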
STAT3 activator – IL-6 driven STAT3 reporter potentiators, primary screen, U3A cells, luciferase, luminescence, MLSCN library; IL-6 STAT3-luciferase reporter; 100% = signal with IL-6 EC80 alone; activation (% of control), % at 5.6 µM; 190,000 compounds, 0.91% hits;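 active = activation above the screen-wide mean of compound activation plus 3 SD, cut at about 130% in these data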;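 also: 0% = background luminescence of wells with medium and substrate only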
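Material: STAT1-lacking human U3A cells, STAT3 luciferase reporter | Benchmarks: IL-6-only wells as 100% reference | Probe or stimulus: IL-6 (33 ng/mL) | Timing: Compound 1 h, then IL-6 6 h at 37 °C | Detection: Luminescence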
STAT1 inh – STAT1 signaling inhibitors, primary screen, cell-based, HTS, luciferase reporter; NIH 3T3 STAT1-luciferase reporter, IFN-gamma, luminescence; inhibition, % at 5.5 µM; 200,000 compounds, 0.35% hits; AID 920, 2007;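 active = inhibition above a set limit, the mean inhibition across all tested compounds plus 3 SD, cut at about 34% in these data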;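 also: 0% = IFN-gamma with DMSO and 100% = IFN-gamma with 300 µM nifuroxazide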
NF-kB neuron act – activators of NF-kB expression in neurons, primary screen, cell-based, HTS; human neuronal cells, NF-kB reporter expression; active compounds read high; fold change at 12.5 µM; 190,000 compounds, 1.6% hits; in the data active = fold change above about 3.3
APP 5'UTR act – activators of APP 5'UTR luciferase reporter, primary screen, SH-SY5Y cells | SH-SY5Y APP 5'UTR luciferase reporter, luminescence; zero percent = DMSO vehicle wells | activation, % at 2 µM | 190,000 compounds, 1% hits;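 active = activation above a set limit, based on mean plus 3 SD of controls, cut at about 140% in these data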
STAT1 act conf – STAT1 signaling activators, confirmation, cell-based, HTS, luciferase reporter; shares compounds with STAT1 act; NIH 3T3 STAT1-luciferase reporter, IFN-gamma potentiation, luminescence; 100% = IFN-gamma EC80 alone, no compound; activation (% of control), % at 5.7 µM; 1,200 compounds, 97% hits; AID 1262, 2008;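 active = activation above a set limit carried over from the earlier primary STAT1 screen, cut at about 140% in these data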;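 also: simple ratio to median IFN-gamma plus DMSO wells so 0% means no light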
NFkB act – NF-kB reporter activators, TNF-alpha stimulated, counter-screen for STAT1 activator project, cell-based, HEK293T, luciferase luminescence | shares compounds with STAT1 act | 100% = TNF-alpha with vehicle only | activation (% of control), % at 5.7 µM | 1,200 compounds, 43% hits | AID 1306, 2008;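 active = activation above the mean of solvent-only control wells plus 3 SD, set per campaign, cut at about 130% in these data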;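 also: TNF-alpha given at a submaximal dose yielding about 80% of full reporter signal; values are well signal over median control so 100% means no change and 0% no light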
STAT3 act STAT1c – STAT3 reporter activation by STAT1 hits, confirmation, counter-screen for STAT1 activator project, U3A cells, luciferase, luminescence; shares compounds with STAT1 act; IL-6; cells lack STAT1; 100 = IL-6 alone, no compound effect; activation (% of control), % at 5.7 µM; 1,200 compounds, 46% hits; AID 1316, 2008;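 active = activation above the solvent-only control well mean plus 3 SD, set per plate batch, cut at about 110% in these data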;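 also: 0% = no luminescence and 100% = median IL-6 plus DMSO wells; higher means more STAT3 reporter activation so hits are non-selective activators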
* marks the source's active call; other numbers are inactive results; . = no result given. Shown are actives, neighbours in structure and some others; about 4.9% of the full set was active somewhere.

SMILES	STAT3 blocker	STAT1 act	STAT3 activator	STAT1 inh	NF-kB neuron act	APP 5'UTR act	STAT1 act conf	NFkB act	STAT3 act STAT1c
COc1ccccc1/C=C/C=N/NC(=O)c1cnccn1	12	118	92	-22	1.7	14	.	.	.
CCc1ccc(NC(=O)c2noc3c2CCCCC3)cc1	5	164*	102	-67	4.5*	202*	219*	144*	112*
O/N=C/c1ccc(OCc2ccccc2F)c(Cl)c1	12	156*	91	-61	1.2	135	202*	130	127*
CC(C)Nc1nnc(SC(C)C(=O)Nc2ccc(Cl)cn2)s1 (centres undefined)	-5	102	104	-1	1.2	39	.	.	.
N#Cc1ccccc1CN1C(=O)NC(Cc2c[nH]c3ccccc23)C1=O (centres undefined)	-7	99	109	0	0.93	10	.	.	.
CC(C)N(C)S(=O)(=O)c1ccc(Cl)c(C(=O)O)c1	-5	105	105	-8	1	38	.	.	.
O=C(/C=C/Nc1ccccc1F)c1ccc(Br)cc1	21	182*	81	-92	8.8*	224*	239*	111	107
O=C(NN=C1CCCCCC1)C(=O)Nc1cccc(Br)c1	10	91	90	10	1.5	1	.	.	.
N/C(=N\OC(=O)COc1cc(Cl)c(Cl)cc1Cl)c1ccccn1	8	159*	99	-66	5.4*	161*	192*	143*	113*
O=C(Nc1ccc(SC(F)F)cc1)c1ccccc1F	0	161*	100	-65	1.3	126	182*	142*	102
Cc1ccc2nc(-c3ccc(NS(=O)(=O)c4ccc(F)c(F)c4)cc3)sc2c1	41	172*	68	-82	6.5*	180*	217*	137*	84
CCOC(=O)C1CCCCN1Cc1cn[nH]c1-c1ccc(F)cc1F (centres undefined)	10	98	101	1	1.1	7	.	.	.
N#C/C(=C\c1cccs1)C(=O)Nc1nccs1	-10	207*	113	-117	4.1*	54	229*	150*	114*
Cc1cccc(-c2nc(C#N)c(NC3CCCCC3)o2)c1	-9	156*	108	-62	2.8	136*	174*	132	118*
CC(=O)Nc1nc(C)c(-c2csc(Nc3ccccn3)n2)s1	-7	191*	112	-98	1.7	102	221*	142*	120*
Nc1c(-c2ccccc2)cnc2cc(-c3ccccc3)nn12	34	158*	77	-65	4.8*	290*	276*	134*	98
CCN(CC)c1nc(Oc2ccc(=O)[nH]n2)nc(N2CCOCC2)n1	15	91	89	10	1	-4	.	.	.
Cc1[nH]n(C(N)=S)c(=O)c1N=Nc1ccc2ccccc2c1	-30	172*	128	-78	5.9*	134	208*	123	146*
c1ccc(CNc2ncnc3c2cnn3-c2ccccc2)cc1	7	127	99	-30	2.1	-18	.	.	.
Cc1ccc(OCC(=O)N2CCc3ccccc32)cc1	-2	155*	100	-62	2.6	156*	192*	134*	105
CC(C)COc1cccc(C(=O)NC(=S)Nc2cccc(NC(=O)c3ccccc3Cl)c2)c1	9	81	93	21	1	14	.	.	.
Cc1cccc2c1-c1sc(C(=O)Nc3nccs3)cc1CO2	23	160*	85	-66	2.2	96	190*	127	94
O=C1S/C(=C/c2ccccc2F)C(=O)N1CCN=C1NS(=O)(=O)c2ccccc21	8	89	91	13	1.2	-19	.	.	.
Cc1ccc(OCC(=O)Nc2ccc(C)c(S(=O)(=O)N3CCCCC3)c2)c([N+](=O)[O-])n1	2	90	98	11	0.71	0	.	.	.
CCN(CC)C(=O)Cn1cc(S(=O)(=O)CC(=O)NC2CCCCC2)c2ccccc21	2	99	102	0	0.83	7	.	.	.
SMILES	STAT3 blocker	STAT1 act	STAT3 activator	STAT1 inh	NF-kB neuron act	APP 5'UTR act	STAT1 act conf	NFkB act	STAT3 act STAT1c
CC(=O)c1ccc(NC(=S)NCC(c2ccco2)N2CCCC2)cc1 (centres undefined)	16	103	90	-5	0.92	6	.	.	.
COc1ccccc1/C=C/C(=O)NCCC1=CCCCC1	-8	159*	113	-65	0.97	52	170*	128	134*
Cc1ccc2nc(-c3ccc(NC(=O)CN4C(=O)NC(C)(c5ccc(OC(F)F)cc5)C4=O)cc3)sc2c1 (centres undefined)	-2	155*	100	-60	1.5	150*	186*	129	113*
Cc1cc(C(=O)CN2C(=O)NC3(CCCCC3)C2=O)c(C)n1Cc1ccco1	-19	158*	120	-68	1.2	122	180*	137*	134*
Cn1cc([N+](=O)[O-])c(C(=O)N/N=C\c2c[nH]c3ccccc23)n1	-13	103	115	-6	1.2	-2	.	.	.
O=C(NCc1ccco1)c1cccs1	-12	98	112	2	1.3	24	.	.	.
O=S1(=O)N=C(Nc2nc3c(s2)CCCC3)c2ccccc21	6	152*	96	-54	6.2*	123	194*	129	126*
N/C(=N\OC(=O)c1ccco1)c1ccc(Br)cc1	16	162*	90	-67	3.7*	173*	158*	123	102
COc1ccc2oc(-c3ccco3)cc(=O)c2c1	28	160*	82	-65	1.3	83	183*	122	105
CCCOc1ccc(C(=O)Nc2ccc(N3CCN(C(C)=O)CC3)cc2)cc1	17	90	87	11	1	14	.	.	.
CCOC(=O)CNC(=O)CSc1nnc(SCC(=O)NCC(=O)OCC)s1	1	102	102	-2	0.95	4	.	.	.
CCCCNC(=O)COC(=O)c1ccc(F)cc1Cl	-2	110	103	-14	1.1	13	.	.	.
